From publication PMC10681497 (CPT: Pharmacometrics & Systems Pharmacology, 2023)
Read-outs that look alike come from different tables or passages of the source.

What was measured:
[1] = previously characterized; cited from earlier work
[2] = Simulated steady-state exposure; details: human, plasma, oral, 13.5 mg
How it was run: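 Each patient's dense steady‑state post hoc concentration‑time profile was simulated from the updated population PK model. Cmax,ss, Cmin,ss and AUCss were then derived by noncompartmental methods, with oral once‑daily dosing of 13.5 mg.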

[3] = test system: serum phosphate concentration; experiment: Exposure-response Emax model of serum phosphate change from baseline; design: species or system human; details: in vivo
How it was run: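 Serum phosphate was measured in serum chemistry in 300 pooled monotherapy patients from FIGHT‑101, ‑102 and ‑202. The change from baseline was the mean of C1D8 and C1D15. A three‑parameter Emax nonlinear model related this change to model‑derived AUCss, with baseline serum phosphate as a covariate. Parameters were the maximum change (Emax) and the exposure giving 50% of the maximum increase.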

OCT2 = details: read-out: IC50, OCT2; cited from earlier work
[4] = previously characterized; cited from earlier work; remark: listed apart in the source
[5] = test system: serum creatinine concentration; experiment: Exposure-response Emax model of serum creatinine percent change from baseline; type: in vivo, human
How it was run: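 Serum creatinine was measured in routine serum chemistry in 300 pooled monotherapy patients from FIGHT‑101, FIGHT‑102 and FIGHT‑202, using the mean of C1D8 and C1D15. A three‑parameter Emax nonlinear model related percent change from baseline to AUCss. Emax is the maximum change, with a half‑maximal exposure term. For prediction, AUCss was the mean post hoc value at 13.5 mg q.d. and was dose‑scaled for 6, 9 and 20 mg.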

MATE1 = details: read-out: IC50, MATE1; cited from earlier work
[6] = test system: patients with CCA with FGFR2 fusions/re‐arrangements; details: for Median PFS: 13.5 mg once daily
[7] = cited from earlier work
Population PK analysis = type: in vivo, human
How it was run: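 A prior two‑compartment NONMEM model was refined, keeping its interindividual random effects. Covariates were tested on CL/F, Vc/F (age, body weight), Vp/F (body weight) and Ka (sex, fasting, PPI, H2B). Selection used stepwise forward addition (p 0.05) and backward elimination (p 0.005) by likelihood ratio test. Evaluation used nonparametric bootstrap and prediction‑corrected VPC.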

[8] = FIGHT-106, healthy participants, 13.5 mg
[9] = covariate effect, final population PK model

In the case of `CCN1C(=O)N(c2c(F)c(OC)cc(OC)c2F)Cc2cnc3[nH]c(CN4CCOCC4)cc3c21` [pemigatinib], the pH-dependent solubility [1] is given as “poorly soluble at pH > 2”, the AUC [2] is given as 2.85 µM·h and the “Reduction from baseline per 1-mg/dL increase in baseline serum phosphate level” value [3] is given as “less than or equal to 0.185 mg/dL”. The IC50 (OCT2) was 75 nM, the Permeability [4] was “high permeability” and the “Estimated percentage change from baseline in serum creatinine concentration” value (shortened to “Estimated percentage change”) ([5]; 6 mg, dose-scaled mean post hoc AUCss) was 14.2%. For the same molecule, the “Estimated percentage change” value ([5]; 9 mg, dose-scaled mean post hoc AUCss) was 18.3%, the “Estimated percentage change” value ([5]; 13.5 mg q.d., mean post hoc AUCss) was 22.7% and the “Estimated percentage change” value ([5]; 20 mg, dose-scaled mean post hoc AUCss) was 26.9%. For the same molecule, the IC50 (MATE1) was 1100 nM, the “Model predicted ORR” value ([6]; 6 mg, model on mean change from baseline in serum phosphate) was 29.7% and the “Model predicted ORR” value ([6]; 9 mg, model on mean change from baseline in serum phosphate) was 41.4%. For the same molecule, the “Model predicted ORR” value ([6]; 13.5 mg, model on AUCss, mean AUCss 2850 h∙nM) was 45.2%, the “Model predicted ORR” value ([6]; 13.5 mg, model on mean change from baseline in serum phosphate) was 47.1% and the “Model predicted ORR” value ([6]; 20 mg, model on mean change from baseline in serum phosphate) was 46.8%. For the same molecule, the “Median PFS” value ([6]; AUCss first quartile) was 6.93 months, the “Median PFS” value ([6]; AUCss fourth quartile) was 7.03 months and the “Median PFS” value ([6]; AUCss second quartile) was 6.93 months. The “Median PFS” value ([6]; AUCss third quartile) was 9.20 months, the “Increase in AUC on co-administration of the H2B ranitidine” value [7, 8] was 3% and the “Reduction in C max on co-administration of the H2B ranitidine” value [7, 8] was 2%. The “Effect of concomitant PPI esomeprazole on pemigatinib exposure” value ([7]; FIGHT-106) was “only a modest effect”, the “Reduction in K a with use of PPI” value (Population PK analysis; concomitant PPI vs no PPI) was 62% and the “Body weight on V c/F” value (Population PK analysis; [9]) was 0.842%. The “Body weight to V p/F” value (Population PK analysis; [9]) was 1.13%, the “H2B antagonist on D1” value (Population PK analysis; [9]) was −33.4% and the “Male sex on CL/F” value (Population PK analysis; [9]) was 26.2%. The “Male sex on K a” value (Population PK analysis; [9]) was −58.3%, the “PPI on K a” value (Population PK analysis; [9]) was −62.0% and the “Phosphate binder on CL/F” value (Population PK analysis; [9]) was −15.5%. The “D1 (duration of zero-order drug release), population mean” value (Population PK analysis; final population PK model) was 0.810 h, the “K a (absorption rate constant), population mean” value (Population PK analysis; final population PK model) was 3.67 h⁻¹ and the “CL/F (apparent clearance), population mean” value (Population PK analysis; final population PK model, 467 participants) was 10.7 L/h. For the same molecule, the “Higher CL/F in men compared with women” value (Population PK analysis; human, in vivo) was 26.2%, the “Lower K a in men compared with women” value (Population PK analysis; human, in vivo) was 58.3% and the “Reduction in D1 with use of H2B” value (Population PK analysis; human, in vivo) was 33.4%. The Vd/F (Population PK analysis; human, plasma, oral) was 118 L and the “Reduction in CL/F with use of phosphate-binding agents” value (Population PK analysis; users vs nonusers) was 15.5%.
